Source: PubChem BioAssay (several laboratories)
The list is not random: actives were taken first. Their share in the collection is about 2.3%.
ROMK primary: ROMK potassium channel modulators, primary screen, cell-based, thallium flux, MLSMR library; ATP-sensitive inward rectifier potassium channel 1 (Homo sapiens), P48048; Tet-inducible ROMK, thallium flux fluorescence; actives lie on both sides; B-score at 10 µM; hit rate 2% among 130,000;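 active means signal ratio slope over the read window, or its plate-corrected B-score, at least 3 SD from the plate mean, either direction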;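 further: B-score of the F/F0 ratio slope over 7 to 12 s after thallium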
Target sequence (P48048 whole entry, looked up): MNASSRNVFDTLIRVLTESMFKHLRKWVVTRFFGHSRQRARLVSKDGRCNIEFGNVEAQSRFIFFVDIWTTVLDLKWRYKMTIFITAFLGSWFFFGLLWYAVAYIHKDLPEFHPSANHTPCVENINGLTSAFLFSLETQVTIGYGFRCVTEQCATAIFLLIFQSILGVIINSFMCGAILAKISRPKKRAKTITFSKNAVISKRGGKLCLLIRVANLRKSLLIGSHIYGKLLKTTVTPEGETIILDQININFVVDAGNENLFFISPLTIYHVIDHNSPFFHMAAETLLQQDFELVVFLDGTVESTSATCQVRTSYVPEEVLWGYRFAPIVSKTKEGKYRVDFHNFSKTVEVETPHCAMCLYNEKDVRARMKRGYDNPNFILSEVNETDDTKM
sdo1 growth: growth rescue of sdo1-depleted yeast, primary screen, S. cerevisiae, bone marrow failure model; S. cerevisiae sdo1-depleted JHY4D growth rescue, OD600 30 h; hits give high values; pdr5 snq2 efflux-pump mutant strain; z-score at 10 µM; hit rate 0.21% among 140,000; AID 817, 2007;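 active means z-score above 3 at both the 24 hr and the 30 hr optical density reads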;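 further: z-score against mean and SD of all compound wells on the same plate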
Autophagy mod: autophagy modulators in MEF cells, primary screen, imaging, high-content, MEF GFP-LC3 | MEF GFP-LC3 puncta imaging; test concentration mostly 10 µM | hit rate 0.98% among 190,000 | calls only at 10 µM (by protocol);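 active means percentage of spot-positive cells more than 3 SD above its plate mean, without a fluorescence outlier flag or 80% toxicity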;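 further: spot-positive cell cutoff set from DMSO-treated cells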
Ins promoter up: insulin promoter activators in MIN6 cells, imaging, high-content screening, mouse beta cells; hit rate 0.3% among 190,000; MIN6 insulin promoter-GFP reporter; hits give high values; AID 1625, 2009; z-score at 5 µM;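 active means z-score above 3 at 5 µM with at least 500 cells counted in the well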
ABCG2 inh: ABCG2 efflux pump inhibitors, primary screen, multiplex with ABCB1, IgMXP3 cells, flow cytometry. Broad substrate specificity ATP-binding cassette transporter ABCG2 (Homo sapiens), Q9UNQ0. JC-1 efflux. inhibition, % at 6.6 µM. hit rate 0.1% among 190,000. AID 1325, 2008;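 active means inhibition above 80%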;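 further: 0% = DMSO and 100% = nicardipine control wells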
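Test system: ABCG2 IgMXP3 and barcoded ABCB1 CCRF-Adr cell mix; Schedule: cells with compound and JC-1, 10 min at 25 °C, rotating, no wash; Technique: flow cytometry of retained JC-1 fluorescence; Measure: % inhibition of efflux relative to nicardipine and DMSO; Controls: nicardipine high and DMSO low controls.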
ABCB1 inh: ABCB1 efflux pump inhibitors, primary screen, cell-based, multiplex, flow cytometry, ABCG2 counter-screen; ATP-dependent translocase ABCB1 (Homo sapiens), P08183; CCRF-Adr cells, JC-1 efflux; inhibition, % at 6.6 µM; hit rate 0.067% among 190,000; AID 1326, 2008; in the data active means inhibition above about 40%;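 further: 0% = vehicle and 100% = reference inhibitor; higher value means more JC-1 retained so stronger ABCB1 efflux block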
* marks the source's active call; other numbers are inactive results; i = inactive; ? = inconclusive; . = no result shown; + = active, no number.

SMILES | ROMK primary | sdo1 growth | Autophagy mod | Ins promoter up | ABCG2 inh | ABCB1 inh
Cc1cccc(C)c1NC(=O)Cn1nnc(-c2ccc(N3CCOCC3)cc2)n1 | . | -1.74 | i | 0.08 | 0.0 | 0.1
CCN(CC(=O)Nc1ccc(N2CCOCC2)cc1)C(=O)c1ccc(C(F)(F)F)cc1 | 0.0323 | . | i | -0.78 | 18.4 | 0.3
CCN1C(=O)/C(=C/N2CCc3ccccc32)SC1=S | . | -0.57 | + | -1.24 | 1.5 | 0.2
Cc1ccc2nc(C(O)C(O)c3nc4ccc(C)cc4[nH]3)[nH]c2c1 (stereo not drawn) | -0.716 | -0.6 | i | 0.44 | 1.9 | 0.4
C(#CCN1CCOCC1)COC(c1ccccc1)c1ccccc1 | . | 0.52 | i | . | -0.4 | 0.1
COc1ccc(NC(=S)NC(=O)c2ccccc2Cl)cc1 | 5.35* | . | i | 0.15 | 14.0 | -0.1
COc1ccc(N(CCN2C(=O)c3ccccc3C2=O)C(=O)c2cccc([N+](=O)[O-])c2)cc1 | . | -0.44 | i | 3.09* | 47.8 | 3.6
COC(=O)c1ccc(NC(=O)CCN2CCN(c3ccccc3)CC2)cc1 | -0.936 | 0.19 | + | -0.38 | 0.6 | 0.5
O=C(Nc1ccon1)c1cccc(S(=O)(=O)N2CCCCC2)c1 | -0.202 | . | i | 3.46* | 4.5 | 0.1
COC(=O)C(C(=O)OC)C(c1ccccc1)C(C(=O)c1ccccc1)[N+](=O)[O-] (stereo not drawn) | . | . | . | -0.24 | . | .
CCN(Cc1ccccc1)C(=O)C1CCN(C/C(C)=C/c2ccccc2)CC1 | -0.944 | -0.13 | i | -0.37 | -2.2 | .
CCCN(CCC)c1nc(C)cc(C(C#N)c2nc3ccccc3o2)n1 (stereo not drawn) | 0.307 | 0.84 | + | -0.33 | 5.2 | 0.8
CCOC(=O)C1(CC2CCCCO2)CCN(C(=O)Nc2ccc(C(=O)OC)cc2)CC1 (stereo not drawn) | -0.416 | . | i | . | 1.1 | 0.3
COc1ccc(C2C=C(c3cccs3)Nc3nc(CCCO)nn32)cc1 (stereo not drawn) | . | 0.89 | i | 5.85* | 2.5 | 1.2
O=C1NC(c2ccccc2)=C(c2ccc3ccccc3n2)C(c2ccccc2)N1 (stereo not drawn) | 1.04 | -1.45 | i | 0.25 | 13.2 | 2.5
CCOc1ccc(Nc2cc(C)nc(-n3nc(C)cc3C)n2)cc1 | 2.73* | -1.19 | i | -0.92 | 44.4 | 1.4
O=C(CCl)N1CCN2C(=O)c3ccccc3C12c1ccc(Cl)cc1 (stereo not drawn) | -1.74 | . | i | -0.73 | -1.5 | 0.2
COc1cc(OC)c(/C=N/n2c(C)nnc2C)c(OC)c1 | -0.651 | 0.55 | i | 0.37 | 0.9 | .
Cc1ccccc1-c1ncc(CN2CCN(C3CCCC3)C(CCO)C2)cn1 (stereo not drawn) | -1.43 | . | i | 0.26 | 2.9 | 1.0
CS(=O)(=O)N1CCC(C(=O)Nc2cc(Cl)cc(Cl)c2)CC1 | 1.19 | . | i | . | 17.9 | 0.8
O=c1cc(C(Cl)(Cl)Cl)oc2c1ccc1ccccc12 | -1.1 | -1.81 | + | -3.8 | -7.3 | -1.5
CCCC(C)NC(=O)COC(=O)c1cccc(NS(C)(=O)=O)c1 (stereo not drawn) | . | . | . | -0.22 | . | .
COc1ccc(OCCCC(=O)Nc2cccc([N+](=O)[O-])c2C)cc1 | . | -0.24 | i | 1.11 | 18.3 | 0.6
COc1ccccc1NC(=O)COC(=O)C1CC2C=CC1C2 (stereo not drawn) | 0.457 | . | i | 3.01* | 1.7 | 0.1
O=C(C1CCN(S(=O)(=O)c2cnc[nH]2)CC1)N(CCc1ccccc1)Cc1ccccc1 | -0.927 | . | i | . | -4.5 | -0.5
SMILES | ROMK primary | sdo1 growth | Autophagy mod | Ins promoter up | ABCG2 inh | ABCB1 inh
Nc1nc(NCc2ccco2)nc(N2CCCC2)c1[N+](=O)[O-] | . | . | . | -0.1 | . | .
CC(C)C(NC(=O)c1cccnc1)C(=O)O (stereo not drawn) | 0.152 | . | i | . | 0.1 | -0.1
N#C/C(=C\C=C\c1ccccc1)c1nc(-c2ccc3c(c2)OCO3)cs1 | . | -1.06 | + | 0.42 | -13.8 | -2.2
COc1cccc(N2CCN(c3ncccn3)CC2)c1 | 0.323 | 0.22 | i | 3.1* | 1.3 | 0.5
COc1cc(/C=C2\C(=O)ON=C2c2ccccc2)cc(Cl)c1O | -15.4* | . | i | -0.52 | 8.0 | 3.4
Cc1ccccc1-n1c(C)cc(/C=C2/C(=N)N3C(c4ccccc4)=CSC3=NC2=O)c1C | . | -0.75 | i | -0.57 | 25.3 | -1.2
Cc1ccc2nc(SC(C)C(=O)N3CCOCC3)[nH]c2c1 (stereo not drawn) | -0.936 | . | i | -0.79 | 9.4 | 1.3
Cn1nc(C(=O)OCc2ccc(Br)cc2F)c2ccccc2c1=O | -0.437 | . | i | -1.01 | 12.4 | 2.7
Cc1cc(C)c2c(N)c(C(=O)c3ccc(Cl)c(Cl)c3)sc2n1 | -0.466 | . | i | . | 22.8 | 1.8
N=c1sccn1CC(=O)Nc1cc(Cl)ccc1[N+](=O)[O-] | -0.231 | . | + | 0.2 | 1.6 | 0.7
CCCCN(CC)CCCNC(=S)Nc1ccc2nc(N3CCN(CC)CC3)cc(C)c2c1 | -0.964 | . | + | -0.19 | 0.7 | 0.8
Cc1ccc(C)c(NC(=O)Cn2nnc(-c3ccc(N4CCOCC4)cc3)n2)c1 | 0.243 | . | + | -0.09 | 3.2 | 0.3
N#C/C(=C\c1ccc(N2CCCCC2)o1)C(=O)Nc1cccc(Br)c1 | -0.0321 | -0.49 | ? | . | 121.7* | 60.5*
CN(C)CCOCCOc1ccccc1-c1ccccc1 | . | 0.76 | i | 4.97* | 6.7 | 1.5
CC1CCN(c2ccc(C(=O)NCCc3ccccc3)cn2)CC1 | . | -1.73 | i | -0.7 | 3.0 | 0.7
Cc1cc(=O)oc2cc(OCCCC[n+]3ccccc3)ccc12 | . | . | . | -0.18 | . | .
N#C/C(C(=O)c1ccccc1)=C1/SC=C(N)N1c1ccccc1 | -0.409 | -0.85 | i | 5.96* | -4.6 | 0.2
CSc1sc(C(=O)NN)c2c1C1(CCC2)SCCS1 | . | . | . | -0.25 | . | .
CCC(Oc1ccccc1)C(=O)Nc1ncc([N+](=O)[O-])s1 (stereo not drawn) | -0.584 | . | i | -0.19 | 2.5 | 0.6
CC(C)(O)C#Cc1ccc(CN2CCCC(CO)(Cc3cccc(Cl)c3)C2)cc1 (stereo not drawn) | -0.126 | . | i | . | 2.3 | 0.9
CC(C)NC(=O)c1sc2nc(-c3cccs3)cc(-c3cccs3)c2c1N | . | -0.93 | + | 0.46 | 1.1 | 2.8
CCOC(=O)c1sc(NC(=O)CCN2CCN(CC)CC2)c(C(=O)OCC)c1C | -0.154 | . | i | -0.66 | 4.6 | 2.0
CC1CC(C)(C)N(C(=O)CN2C(=O)c3ccccc3C2=O)c2ccccc21 (stereo not drawn) | . | -0.53 | + | . | 0.4 | 1.0
